Measurements taken from ChEMBL document CHEMBL3272334, “Folate antagonists. 10. Synthesis and antimalarial effects of 6-[[(aryl and aralkyl)amino]methyl]-2,4-pteridinediamines and -pteridinediamine 8-oxides” (1978).
In brackets after ≈: the same amount, converted by molar mass. Activity calls are given as the source filed them. The rule behind the calls is not given here.

Columns and labels:
[1] = system: Plasmodium berghei; experiment: Antimalarial activity against drug-sensitive trophozoite stage of Plasmodium berghei infected in mouse assessed as increase in mean survival time up to 640 mg/kg, sc administered 72 hrs post infection; format: functional, organism-based; set-up: dose 640 mg/kg
[2] = system: Enterococcus faecalis; experiment: Antibacterial activity against Streptococcus faecalis MGH2 assessed as growth inhibition by gradient plate test; format: functional
In short: (§1)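 Modified gradient-plate method, in vitro. Panel: Streptococcus faecalis MGH-2, normal S. aureus UC-76, drug-resistant S. aureus S18713, E. coli Vogel, Shigella sonnei C-10.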

[3] = system: Staphylococcus aureus; experiment: Antibacterial activity against Staphylococcus aureus UC-76 assessed as growth inhibition by gradient plate test; format: functional; in short: as §1
[4] = system: Staphylococcus aureus; experiment: Antibacterial activity against drug-resistant Staphylococcus aureus S18713 assessed as growth inhibition by gradient plate test; format: functional
In short: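 In vitro test against a bacterial panel (S. faecalis MGH-2, S. aureus UC-76 and drug-resistant S18713, E. coli Vogel, Shigella sonnei C-10), run as a modified gradient plate procedure.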

[5] = system: Escherichia coli; experiment: Antibacterial activity against Escherichia coli Vogel assessed as growth inhibition by gradient plate test; format: functional; in short: as §1
[6] = system: Shigella sonnei; experiment: Antibacterial activity against Shigella sonnei C-10 assessed as growth inhibition by gradient plate test; format: functional; in short: as §1
[7] = system: Plasmodium berghei; experiment: Antimalarial activity against drug-sensitive trophozoite stage of Plasmodium berghei infected in mouse assessed as survival over 60 days at 320 mg/kg, sc administered 72 hrs post infection; format: functional, organism-based; set-up: dose 320 mg/kg
[8] = system: Plasmodium berghei; experiment: Antimalarial activity against trophozoite stage of Plasmodium berghei infected in mouse assessed as increase in mean survival time at 40 mg/kg, sc administered 72 hrs post infection; format: functional; settings: route subcutaneous
[9] = system: Plasmodium cynomolgi; experiment: Antimalarial activity against trophozoite stage of Plasmodium cynomolgi infected in rhesus monkey at 3.16 mg/kg, po; format: functional, organism-based; set-up: dose 3.16 mg/kg
In short: (§2)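 Rhesus monkey, one oral dose. Trophozoite-induced P. cynomolgi infection at 3.16 mg/kg; sporozoite-induced P. cynomolgi infection at 10 mg/kg.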

[10] = system: Plasmodium cynomolgi; experiment: Antimalarial activity against sporozoite stage of Plasmodium cynomolgi infected in rhesus monkey at 10 mg/kg; format: functional, organism-based; set-up: dose 10 mg/kg; in short: as §2
[11] = system: Plasmodium gallinaceum; experiment: Antimalarial activity against sporozoite stage of Plasmodium gallinaceum infected in white leghorn cockerel assessed as increase in mean survival time at 480 mg/kg, sc administered through peanut oil on day of infection; format: functional; settings: route subcutaneous
[12] = system: Plasmodium gallinaceum; experiment: Antimalarial activity against sporozoite stage of Plasmodium gallinaceum infected in white leghorn cockerel assessed as increase in mean survival time at 120 mg/kg, sc administered through peanut oil on day of infection; format: functional; settings: route subcutaneous
[13] = system: Plasmodium gallinaceum; experiment: Antimalarial activity against sporozoite stage of Plasmodium gallinaceum infected in white leghorn cockerel assessed as increase in mean survival time at 30 mg/kg, sc administered through peanut oil on day of infection; format: functional; settings: route subcutaneous
[14] = system: Plasmodium gallinaceum; experiment: Antimalarial activity against sporozoite stage of Plasmodium gallinaceum infected in white leghorn cockerel assessed as survival over 30 days at 480 mg/kg, sc administered through peanut oil on day of infection; format: functional, organism-based; set-up: dose 480 mg/kg
[15] = system: Plasmodium gallinaceum; experiment: Antimalarial activity against sporozoite stage of Plasmodium gallinaceum infected in white leghorn cockerel assessed as survival over 30 days at 120 mg/kg, sc administered through peanut oil on day of infection; format: functional, organism-based; set-up: dose 120 mg/kg
[16] = system: Plasmodium gallinaceum; experiment: Antimalarial activity against sporozoite stage of Plasmodium gallinaceum infected in white leghorn cockerel assessed as survival over 30 days at 60 mg/kg, sc administered through peanut oil on day of infection; format: functional, organism-based; set-up: dose 60 mg/kg
[17] = system: Plasmodium gallinaceum; experiment: Antimalarial activity against sporozoite stage of Plasmodium gallinaceum infected in white leghorn cockerel assessed as survival over 30 days at 30 mg/kg, sc administered through peanut oil on day of infection; format: functional, organism-based; set-up: dose 30 mg/kg
[18] = system: Plasmodium gallinaceum; experiment: Antimalarial activity against sporozoite stage of Plasmodium gallinaceum infected in white leghorn cockerel assessed as increase in mean survival time at 7.5 mg/kg, sc administered through peanut oil on day of infection; format: functional; settings: route subcutaneous
[19] = system: Plasmodium gallinaceum; experiment: Antimalarial activity against sporozoite stage of Plasmodium gallinaceum infected in white leghorn cockerel assessed as increase in mean survival time at 3.75 mg/kg, sc administered through peanut oil on day of infection; format: functional; settings: route subcutaneous
[20] = system: Plasmodium gallinaceum; experiment: Antimalarial activity against sporozoite stage of Plasmodium gallinaceum infected in white leghorn cockerel assessed as survival over 30 days at 320 mg/kg, sc administered through peanut oil on day of infection; format: functional, organism-based; set-up: dose 320 mg/kg
[21] = system: Plasmodium gallinaceum; experiment: Antimalarial activity against sporozoite stage of Plasmodium gallinaceum infected in white leghorn cockerel assessed as survival over 30 days at 80 mg/kg, sc administered through peanut oil on day of infection; format: functional, organism-based; set-up: dose 80 mg/kg
[22] = system: Plasmodium gallinaceum; experiment: Antimalarial activity against sporozoite stage of Plasmodium gallinaceum infected in white leghorn cockerel assessed as survival over 30 days at 20 mg/kg, sc administered through peanut oil on day of infection; format: functional, organism-based; set-up: dose 20 mg/kg
[23] = system: Plasmodium berghei; experiment: Antimalarial activity against trophozoite stage of Plasmodium berghei infected in mouse assessed as increase in mean survival time at 160 mg/kg, sc administered 72 hrs post infection; format: functional; settings: route subcutaneous
[24] = system: Plasmodium gallinaceum; experiment: Antimalarial activity against sporozoite stage of Plasmodium gallinaceum infected in white leghorn cockerel assessed as survival over 30 days at 3.75 mg/kg, sc administered through peanut oil on day of infection; format: functional, organism-based; set-up: dose 3.75 mg/kg
[25] = system: Plasmodium gallinaceum; experiment: Antimalarial activity against sporozoite stage of Plasmodium gallinaceum infected in white leghorn cockerel assessed as survival over 30 days at 15 mg/kg, sc administered through peanut oil on day of infection; format: functional, organism-based; set-up: dose 15 mg/kg

Row | Compound | Activity [1] | MIC [2] [µg/mL] | MIC [3] [µg/mL] | MIC [4] [µg/mL] | MIC [5] [µg/mL] | MIC [6] [µg/mL] | also measured
1 | CC(C)N(Cc1c[n+]([O-])c2nc(N)nc(N)c2n1)c1ccc(Cl)cc1 | inactive | – | – | – | – | – | –
2 | CN(Cc1cnc2nc(N)nc(N)c2n1)c1ccc(Cl)cc1 | inactive | < 0.25 | 1.5 (≈ 4.75 µM) | 2 (≈ 6.33 µM) | > 25 | > 25 | –
3 | CC(C)N(Cc1c[n+]([O-])c2nc(N)nc(N)c2n1)c1ccc(Cl)c(Cl)c1 | inactive | – | – | – | – | – | –
4 | Nc1nc(N)c2nc(CN(C=O)c3ccc(Cl)c(Cl)c3)cnc2n1 | inactive | < 0.25 | 1 (≈ 2.75 µM) | 2 (≈ 5.49 µM) | > 25 | > 25 | –
5 | CN(Cc1c[n+]([O-])c2nc(N)nc(N)c2n1)c1ccc(Cl)cc1 | inactive | – | – | – | – | – | –
6 | CCN(Cc1c[n+]([O-])c2nc(N)nc(N)c2n1)c1ccc(OC)cc1 | inactive | – | – | – | – | – | –
7 | Nc1nc(N)c2nc(CNc3ccc(Cl)c(Cl)c3)c[n+]([O-])c2n1 | inactive | – | – | – | – | – | –
8 | CCN(Cc1c[n+]([O-])c2nc(N)nc(N)c2n1)c1ccc(Cl)cc1 | inactive | – | – | – | – | – | –
9 | CCCN(Cc1c[n+]([O-])c2nc(N)nc(N)c2n1)c1ccc(Cl)c(Cl)c1 | inactive | – | – | – | – | – | –
10 | CCN(Cc1cnc2nc(N)nc(N)c2n1)c1ccc(Cl)cc1 | inactive | < 0.25 | < 0.25 | 1.5 (≈ 4.55 µM) | > 25 | > 25 | –
11 | CN(Cc1c[n+]([O-])c2nc(N)nc(N)c2n1)c1ccc(Cl)c(Cl)c1 | inactive | – | – | – | – | – | –
12 | CN(Cc1cnc2nc(N)nc(N)c2n1)c1cccc2ccccc12 | – | < 0.25 | 1 (≈ 3.02 µM) | > 2.5 | > 25 | > 25 | Activity [7]: Active; Survival [8]: 5.4 days; Activity [9]: inactive; Activity [10]: inactive
13 | CC(C)N(Cc1cnc2nc(N)nc(N)c2n1)c1ccc(Cl)c(Cl)c1 | inactive | < 0.25 | < 0.25 | < 0.25 | > 25 | > 25 | –
14 | CN(C)C=O.Nc1nc(N)c2nc(CN3CCCCC3c3ccccc3)cnc2n1 (configuration not stated) | – | – | – | – | – | – | Survival [11]: 0.3 days; Survival [12]: 0.2 days; Survival [13]: 0.1 days
15 | CCOC(=O)c1ccc(N(C)Cc2cnc3nc(N)nc(N)c3n2)cc1 | inactive | – | – | – | – | – | Activity [14]: Active; Activity [15]: Active; Activity [16]: Active
16 | CN(Cc1cnc2nc(N)nc(N)c2n1)c1ccc(Cl)c(Cl)c1 | inactive | < 0.25 | < 0.25 | 1.5 (≈ 4.28 µM) | > 25 | > 25 | –
17 | COc1cc(N(C)Cc2c[n+]([O-])c3nc(N)nc(N)c3n2)cc(OC)c1OC | inactive | – | – | – | – | – | –
18 | Nc1nc(N)c2nc(CN3CCCc4ccccc43)cnc2n1 | – | – | – | – | – | – | Activity [14]: Active; Activity [15]: Active; Activity [16]: Active; Activity [17]: Active; Survival [18]: 2.3 days; Survival [19]: 1.3 days
19 | CCN(Cc1cnc2nc(N)nc(N)c2n1)c1ccc(OC)cc1 | inactive | < 0.25 | < 0.25 | < 0.25 | > 25 | > 25 | Activity [20]: Active; Activity [21]: Active; Activity [22]: Active
20 | CN(C)C=O.Nc1nc(N)c2nc(CNc3ccc(Cl)c(Cl)c3)cnc2n1 | inactive | < 0.25 | < 0.25 | < 0.25 | > 25 | > 25 | –
21 | COc1cc(N(C)Cc2cnc3nc(N)nc(N)c3n2)cc(OC)c1OC | – | < 0.25 | < 0.25 | < 0.25 | > 25 | > 25 | Activity [7]: Active; Survival [23]: 8.5 days
22 | CCCN(Cc1cnc2nc(N)nc(N)c2n1)c1ccc(Cl)c(Cl)c1 | inactive | < 0.25 | < 0.25 | < 0.25 | > 25 | > 25 | Activity [14]: Active; Activity [15]: Active; Activity [16]: Active; Activity [17]: Active; Activity [24]: Active
23 | CC(C)N(Cc1cnc2nc(N)nc(N)c2n1)c1ccc(Cl)cc1.CN(C)C=O | inactive | < 0.25 | < 0.25 | 1.5 | > 25 | > 25 | Activity [14]: Active; Activity [15]: Active; Activity [16]: Active; Activity [17]: Active; Activity [25]: Active; Activity [24]: Active
24 | CN(Cc1c[n+]([O-])c2nc(N)nc(N)c2n1)c1cccc2ccccc12 | inactive | – | – | – | – | – | –
